The values that follow come from ChEMBL document CHEMBL1125776, “Enantioselective and diastereoselective hydroxylation of bufuralol. Absolute configuration of the 7-(1-hydroxyethyl)-2-[1-hydroxy-2-(tert-butylamino)ethyl]benzofurans, the benzylic hydroxylation metabolites” (J Med Chem, 1991).

The first experiment is filed under the species Homo sapiens. Kind of experiment: Mean of rate of formation in all human liver microsomes. In kind it is functional, organism-based. More on the design: unit not given here. In outline:
(§1)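 Human liver microsomes from frozen bank tissue, washed and resuspended in 100 mM potassium phosphate/20% glycerol/1 mM EDTA, pH 7.4. Incubated with (1'R)- or (1'S)-bufuralol 200 μM, 3 mg protein, NADP+ 1 mM, glucose 6-phosphate 20 mM, MgCl2 10 mM, G6PDH 5 units, 0.20 M phosphate pH 7.4, 37 °C, 30 min. Benzylic alcohols derivatized with (R)-PEIC, reversed-phase HPLC at 248 nm against internal standard, calibration 2-10 μg.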
(In general: Liver microsomes are vesicles of endoplasmic reticulum, rich in cytochrome P450 enzymes.)
`C[C@H](O)c1cccc2cc([C@@H](O)CNC(C)(C)C)oc12`: the Mean was determined as 66.6.

Compound `C[C@H](O)c1cccc2cc([C@H](O)CNC(C)(C)C)oc12` came in with a Mean of 266.

Compound `C[C@@H](O)c1cccc2cc([C@H](O)CNC(C)(C)C)oc12` registered a Mean of 66.5.

Regarding `C[C@@H](O)c1cccc2cc([C@@H](O)CNC(C)(C)C)oc12`, the Mean came out at 70.2.

The species entered for a further experiment is Homo sapiens. Put plainly: Compound was tested for the rate of formation in human liver microsomes 108. In kind it is functional. An outline of the steps: as §1
In turn, `C[C@H](O)c1cccc2cc([C@@H](O)CNC(C)(C)C)oc12` had a Rate of formation (pM min-1 (mg of protein)-1) of 101.

In turn, `C[C@H](O)c1cccc2cc([C@H](O)CNC(C)(C)C)oc12` came in with a Rate of formation (pM min-1 (mg of protein)-1) of 363.

In the case of `C[C@@H](O)c1cccc2cc([C@H](O)CNC(C)(C)C)oc12`, the Rate of formation (pM min-1 (mg of protein)-1) was 74.5.

Compound `C[C@@H](O)c1cccc2cc([C@@H](O)CNC(C)(C)C)oc12` returned a Rate of formation (pM min-1 (mg of protein)-1) of 86.5.

For another experiment, the species on record is Homo sapiens. Put plainly: Compound was tested for the rate of formation in human liver microsomes 112. The format is functional. An outline of the steps: as §1
`C[C@H](O)c1cccc2cc([C@@H](O)CNC(C)(C)C)oc12` gave a Rate of formation (pM min-1 (mg of protein)-1) of 32.

Compound `C[C@H](O)c1cccc2cc([C@H](O)CNC(C)(C)C)oc12` came in with a Rate of formation (pM min-1 (mg of protein)-1) of 136.

`C[C@@H](O)c1cccc2cc([C@H](O)CNC(C)(C)C)oc12` returned a Rate of formation (pM min-1 (mg of protein)-1) of 54.5.

For `C[C@@H](O)c1cccc2cc([C@@H](O)CNC(C)(C)C)oc12`, the Rate of formation (pM min-1 (mg of protein)-1) was 48.9.

The species named for another experiment is Homo sapiens. Put plainly: Compound was tested for the rate of formation in human liver microsomes 114. In kind it is functional. In outline: as §1
`C[C@H](O)c1cccc2cc([C@@H](O)CNC(C)(C)C)oc12` showed a Rate of formation (pM min-1 (mg of protein)-1) of 58.8.

In turn, `C[C@H](O)c1cccc2cc([C@H](O)CNC(C)(C)C)oc12` returned a Rate of formation (pM min-1 (mg of protein)-1) of 211.

In the case of `C[C@@H](O)c1cccc2cc([C@H](O)CNC(C)(C)C)oc12`, the Rate of formation (pM min-1 (mg of protein)-1) came out at 61.7.

Compound `C[C@@H](O)c1cccc2cc([C@@H](O)CNC(C)(C)C)oc12` registered a Rate of formation (pM min-1 (mg of protein)-1) of 62.1.

The species entered for the next experiment is Homo sapiens. Put plainly: Compound was tested for the rate of formation in human liver microsomes 116. The format is functional. An outline of the steps:
as §1
Regarding `C[C@H](O)c1cccc2cc([C@@H](O)CNC(C)(C)C)oc12`, the Rate of formation (pM min-1 (mg of protein)-1) turned out to be 74.9.

The compound `C[C@H](O)c1cccc2cc([C@H](O)CNC(C)(C)C)oc12` showed a Rate of formation (pM min-1 (mg of protein)-1) of 355.

On to `C[C@@H](O)c1cccc2cc([C@H](O)CNC(C)(C)C)oc12`, for which the Rate of formation (pM min-1 (mg of protein)-1) came to 75.3.

For the compound `C[C@@H](O)c1cccc2cc([C@@H](O)CNC(C)(C)C)oc12`, the Rate of formation (pM min-1 (mg of protein)-1) came out at 83.3.

For another experiment, the species on record is Rattus norvegicus. Put plainly: Compound was tested for the rate of formation in rat liver microsomes. The format is functional. An outline of the steps:
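Liver microsomes from male Sprague-Dawley rats (~150 g) prepared at 0-4 °C. Incubated with (1'R)- or (1'S)-bufuralol 200 μM, 3 mg protein, NADP+ 1 mM, glucose 6-phosphate 20 mM, MgCl2 10 mM, G6PDH 5 units, 0.20 M phosphate pH 7.4, 37 °C, 30 min. Alcohol diastereomers derivatized with (R)-PEIC, reversed-phase HPLC at 248 nm against internal standard, calibration 10-60 μg.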
`C[C@H](O)c1cccc2cc([C@@H](O)CNC(C)(C)C)oc12` came in with a Rate of formation (pM min-1 (mg of protein)-1) of 96.1.

In turn, `C[C@H](O)c1cccc2cc([C@H](O)CNC(C)(C)C)oc12` showed a Rate of formation (pM min-1 (mg of protein)-1) of 500.

The compound `C[C@@H](O)c1cccc2cc([C@H](O)CNC(C)(C)C)oc12` showed a Rate of formation (pM min-1 (mg of protein)-1) of 2270.

`C[C@@H](O)c1cccc2cc([C@@H](O)CNC(C)(C)C)oc12`: the Rate of formation (pM min-1 (mg of protein)-1) came to 741.
